Values belong to the compound of their own block, whether it stands above or below them.
Key:
[1] = design: species or system human; settings: index chemical half-life 3.14 years divided by relative renal clearance
[2] = test system: hTERT-RPTEC; experiment: LDH release; type: cell-based, human; settings: 24 hrs exposure, relative to vehicle controls, 96-well plates
In short: (§1)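 LDH activity measured with a biochemical kit in medium sampled after 24 h exposure to test compound. Expressed as % of vehicle-treated cultures. Compared by one-way ANOVA with Dunnett's post hoc test (p < 0.05). Replicates: n ≥ 3 in 96-well plates, n ≥ 4 in Transwells.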

[3] = test system: hTERT-RPTEC-OAT1; experiment: LDH release; type: cell-based, human; settings: 24 hrs exposure, relative to vehicle controls, 96-well plates
In short: as §1

[4] = test system: hTERT-RPTEC-OAT1; experiment: LDH release; type: cell-based, human; settings: 24 hrs exposure, relative to vehicle controls, Transwells
In short: as §1

[5] = test system: hTERT-RPTEC-OAT1; experiment: TEER barrier integrity, hTERT-RPTEC-OAT1 Transwells; type: cell-based, human; settings: 24 hrs post-treatment
In short: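 Resistance read with an epithelial voltohmmeter and Ag/AgCl probes after treatment. Blank-membrane resistance subtracted, then multiplied by 0.143 cm2 growth area; reported as Ω×cm2. Pre-treatment cultures under 65 Ω×cm2 excluded; n ≥ 4.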

[6] = test system: hTERT-RPTEC; experiment: Uptake / intracellular accumulation and P ratio, hTERT-RPTEC in 96-well plates; type: in vitro ADME, human; settings: 24 h, cell lysates and media
In short: (§2)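 Cells seeded uncoated at 32,000 per well in 96-well plates, grown 6 days at 37°C, 5% CO2, medium changed every 48 h. Exposed to test compound in 150 μL medium (PFAS 5 μM final). Medium sampled at 4 and 24 h; cells PBS-rinsed and M-PER lysed at 24 h. Acetonitrile precipitation with internal standards, then LC-MS/MS. Two-compartment model, P ratio = medium/cell concentration; n ≥ 3.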

[7] = test system: hTERT-RPTEC-OAT1; type: in vitro ADME, human; settings: 96-well plates; for Accumulation in cells versus medium: 24 h, cell lysates and media, OAT1-overexpressing cells
In short: as §2

[8] = test system: hTERT-RPTEC-OAT1; experiment: Directional transport, recovery and P ratio, hTERT-RPTEC-OAT1 Transwells; type: in vitro ADME, human; settings: for Recovery pattern, apical (A→B) versus basolateral (B→A) treatment: 24 h, donor and recipient media and cell lysates
In short: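 hTERT-RPTEC-OAT1 cells seeded on fibronectin-coated (100 μg/mL, 1 h, 37°C) Transwells at 22,050 cells/insert. Cultured 2 days at 37°C, 5% CO2; inserts under 65 Ω×cm2 TEER excluded. Test compound (PFAS 5 μM final) added apically (A→B) or basolaterally (B→A), fresh medium opposite. Both chambers sampled at 4 and 24 h; cells lysed (M-PER, 10 min, RT) at 24 h. LC-MS/MS after acetonitrile precipitation with internal standards. Three-compartment Bayesian MCMC fit gave P1–P4; P ratio = P2P4/P1P3; n ≥ 4.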

[9] = test system: hTERT-RPTEC-OAT1; design: species or system human; settings: 96-well plates, two-compartment model
In short: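 96-well P ratio (medium/cell concentration, two-compartment model, assuming P1 = P2) entered a physiologically based kidney model. CLrenal,free was calculated from renal arterial blood flow (QK), proximal tubule flow (QPT) and P ratio, and predictions were set against literature human in vivo values.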

[10] = applied from the basolateral side (B→A)

SMILES: O=S(=O)(O)C(F)(F)C(F)(F)C(F)(F)C(F)(F)F [PFBS, Perfluorobutanesulfonic acid]
Predicted human half-life [1]: Days/Months

LDH release [2]: significant LDH release | LDH release [3]: significant LDH release | LDH release [4]: significant LDH release | TEER [5]: pronounced reduction in TEER
SMILES: CCCCCCCC[N+](CCCCCCCC)(CCCCCCCC)CCCCCCCC.[Br-] [TAB, tetraoctyl ammonium bromide, reference compound]

SMILES: O=C(O)C(F)(F)C(F)(F)C(F)(F)C(F)(F)C(F)(F)C(F)(F)C(F)(F)C(F)(F)C(F)(F)F [PFDA, Perfluorodecanoic acid]
TEER [5, 10]: small but significant decrease in TEER | Accumulation in cells versus medium [6]: tended to accumulate more in cells | Accumulation in cells versus medium [7]: tended to accumulate more in cells | Recovery pattern, apical (A→B) versus basolateral (B→A) treatment [8]: divergent recovery patterns depending on dosing orientation

Accumulation in cells versus medium [6]: tended to accumulate more in cells | Accumulation in cells versus medium [7]: tended to accumulate more in cells
SMILES: O=S(=O)(O)CCC(F)(F)C(F)(F)C(F)(F)C(F)(F)C(F)(F)C(F)(F)C(F)(F)C(F)(F)F [8:2 FTS, 8:2 Fluorotelomer sulfonic acid]
Recovery pattern, apical (A→B) versus basolateral (B→A) treatment [8]: divergent recovery patterns depending on dosing orientation

P ratio, OAT1-overexpressing cells versus parental cells [7]: roughly 100 fold lower | Intracellular association ([8]; ratios of measured concentrations): higher intracellular association | Predicted renal clearance, OAT1-overexpressing cells versus parental cells [9]: significantly lower
SMILES: C[C@H](Cn1cnc2c(N)ncnc21)OCP(=O)(O)O [Tenofovir, Tenofovir (TFV), reference compound]
Accumulation in cells versus medium [7]: enhanced accumulation in the OAT1-overexpressing cells

SMILES: O=C(O)C(F)(F)C(F)(F)C(F)(F)C(F)(F)C(F)(F)C(F)(F)C(F)(F)C(F)(F)C(F)(F)C(F)(F)F [PFUnDA, Perfluoroundecanoic acid]
TEER [5, 10]: small but significant decrease in TEER | Accumulation in cells versus medium [6]: tended to accumulate more in cells | Accumulation in cells versus medium [7]: tended to accumulate more in cells | Recovery pattern, apical (A→B) versus basolateral (B→A) treatment [8]: divergent recovery patterns depending on dosing orientation

SMILES: O=C(O)C(F)(F)C(F)(F)C(F)(F)C(F)(F)C(F)(F)C(F)(F)C(F)(F)F [PFOA, Perfluorooctanoic acid]
LDH release [3]: small but significant increase in LDH release

SMILES: O=C(O)C(F)(F)C(F)(F)C(F)(F)C(F)(F)C(F)(F)F [PFHxA, Perfluorohexanoic acid]
Predicted human half-life [1]: Days/Months

SMILES: O=S(=O)(O)C(F)(F)C(F)(F)C(F)(F)C(F)(F)C(F)(F)C(F)(F)C(F)(F)C(F)(F)F [PFOS, Perfluorooctanesulfonic acid]
Recovery pattern, apical (A→B) versus basolateral (B→A) treatment [8]: divergent recovery patterns depending on dosing orientation

Reference: paper PMC12951621 (Toxicology, 2025)
